Shown are actives, neighbours in structure and some others; about 5.5% of the full set was active somewhere.
KCC2 mod – modulators of human KCC2 chloride dependent transport | B-score of Tl+ flux slope (higher = more flux/activation; lower = inhibition) at 10 µM | KCC2 cells, thallium flux FluoZin-2 fluorescence | AID 1456 | actives 2.2% (n = 190,000) | Q9H2X9;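 active = thallium flux slope and its plate-corrected score both differing from the plate sample mean at a set confidence after two filtering rounds, in either direction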;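 note: slope of fluorescence scaled to starting intensity during 10 to 20 s after thallium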
Yeast growth inh – yeast BB579 growth reduction in restrictive medium | actives 0.51% (n = 140,000) | inhibition, % at 10 µM | S. cerevisiae BB579 growth, OD615, 48 h;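 active = inhibition above a set limit, 3 SD over the mean compound inhibition, cut at about 44% in these data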
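Test system: DeaD yeast strain BB579 / Buffer or medium: restrictive glucose-based CSMM-D medium / Doses: single 10 µM dose / Schedule: 4 h cell preincubation, 48 h compound exposure, 30 °C humidified / Technique: culture absorbance at 615 nm / Controls: amphotericin B positive control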
Yeast life ext – yeast lifespan extension; S. cerevisiae growth with nicotinamide, OD615; deaD strain in restrictive glucose medium; inhibition of the nicotinamide effect, % at 10 µM; actives 0.68% (n = 130,000); AID 775;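 active = inhibition above a set limit, placed 3 SD over the median of all compounds, cut at about 26% in these data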;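 note: 0% = nicotinamide-treated wells and 100% = cells grown without nicotinamide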
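assay system = DeaD-strain S. cerevisiae | buffer or medium = restrictive glucose medium | reagent = 1.5 mM nicotinamide | compound = 10 µM single point, 0.25% DMSO | incubation = 48 h compound exposure at 30 °C, humidified | signal = OD615 measurement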
WT yeast gro inh – growth inhibition of WT yeast, mitochondrial fusion screen. mitochondrial fusion phenotypic screen, WT strain. inhibition, % at 10 µM. actives 2.1% (n = 190,000); in the data active = inhibition above about 58%; tested in S. cerevisiae
RAM inhibit – yeast RAM network inhibition; actives 1.8% (n = 190,000); AID 868; inhibition, % at 50 µM; S. cerevisiae dse1pr::URA3 reporter, 5-FOA growth OD615, 2 d; analog-sensitive cbk1-as2 kinase mutant strain;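 active = inhibition above a set limit, 3 SD over mean compound inhibition, cut at about 8.4% in these data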;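 note: 0% = DMSO-only wells with no growth and 100% = 10 µM 1-NA-PP1 full growth; inhibition rescues growth on 5-FOA so higher OD means more RAM inhibition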
KCC2 sec1 – confirmation of human KCC2 transport modulators | shares compounds with KCC2 mod | HEK293-KCC2, thallium flux, FluoZin2 fluorescence; active compounds read high | normalised thallium flux (F/F0 slope) at 10 µM | actives 15% (n = 3,700) | AID 1713;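 active = thallium flux slope above the same plate's solvent-only control mean plus 3 SD; inconclusive = the two replicate wells disagree; inactive = no significant difference from solvent-only control wells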
KCC2 bumet counter – bumetanide-insensitive thallium flux in KCC2 cells with ouabain, counter-screen | shares compounds with KCC2 mod | HEK293-KCC2 + bumetanide/ouabain, thallium flux FluoZin2; active compounds read high | normalized thallium flux at 10 µM | actives 49% (n = 3,700);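 active = thallium entry rate above the same plate's blocked-transporter control wells by more than 3 SD; inconclusive = the two repeat wells disagree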;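 note: raw slope of fluorescence over initial fluorescence between 10 and 20 s after thallium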
KCC2 sec2 – KCC2 (human) modulation, second secondary assay; actives 23% (n = 3,700); normalized thallium flux at 10 µM; shares compounds with KCC2 mod; HEK293-KCC2, thallium flux FluoZin2 fluorescence; actives lie on both sides; F/F0 rise rate, 10–20 s post-thallium;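 active = thallium flux slope more than 3 SD above or below the plate's solvent-only control mean, mostly below; inconclusive = the two repeat wells disagreed; inactive = no significant shift from solvent-only controls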;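 note: raw slope with 0.1% DMSO as baseline and bumetanide as block control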
HEK293 Tl flux – parental HEK flux effect, counter-screen; shares compounds with KCC2 mod; HEK293 parental cells, thallium flux FluoZin2, ouabain; baseline-ratio fluorescence slope, 10–20 s after thallium; thallium flux rate (normalised fluorescence) at 10 µM; actives 46% (n = 3,700);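 active = thallium flux rate significantly above the same plate's solvent-only control wells, beyond their mean plus 3 SD; inconclusive = the two replicate wells gave conflicting results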
KCC2 ouabain – confirmation of human KCC2 modulators with ouabain; HEK293-KCC2, thallium flux FluoZin2 fluorescence; bidirectional: low = inhibitor, high = activator; actives 48% (n = 3,700); AID 1717; raw Tl+ flux slope (below DMSO = inhibition, above = activation) at 10 µM; shares compounds with KCC2 mod;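 active = thallium flux slope beyond 3 SD from same-plate DMSO control mean in most replicates, usually higher, sometimes lower; inconclusive = repeat tests gave conflicting results; inactive = no significant difference from controls in most replicates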;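 note: slope of initial-normalized fluorescence between seconds 10 and 20 after thallium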
HEK counter2 – parental HEK flux effect, counter-screen 2; thallium flux slope at 10 µM; HEK293 parental, thallium flux FluoZin-2 fluorescence slope; shares compounds with KCC2 mod; actives 33% (n = 3,700);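 active = thallium flux slope above the same plate's solvent-control mean plus 3 SD in both duplicate wells; inconclusive = duplicate wells that disagreed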;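 note: run without ouabain in cells lacking the KCC2 cotransporter; slope of fluorescence scaled to its starting value between 10 and 20 s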
* hit, by the source's call; u = inconclusive; x = no result given.

SMILES	KCC2 mod	Yeast growth inh	Yeast life ext	WT yeast gro inh	RAM inhibit	KCC2 sec1	KCC2 bumet counter	KCC2 sec2	HEK293 Tl flux	KCC2 ouabain	HEK counter2
CC(C)c1ccccc1NC(=O)CNC(C)c1ccc(F)cc1 (stereo not drawn)	0.057	x	x	-5	0	x	x	x	x	x	x
Cc1ccc(C)c(NC(=O)CCCCCCCCCCC2COCCO2)c1 (stereo not drawn)	0.034	-28	2	3	4	x	x	x	x	x	x
CCOC(=O)c1c(N2C(=O)Nc3cc(Cl)c(Cl)cc3N2O)sc2c1CCCCC2	-5.2*	-90	-3	-61	6	0.0085	0.013*	0.029	0.0076	u	0.0099
Cc1ccc(-c2ccc(SCC(=O)Nc3ccc4c(c3)OCCO4)nn2)cc1	-0.071	-23	-1	2	3	x	x	x	x	x	x
CC1=CCC[C@@H]2[C@@](C)(CC/C(C)=C/C(=O)O)[C@H](C)CC[C@@]12C	3.5*	-46	12	73*	7	0.0073	0.012*	0.027	0.015*	u	0.011
CC(C)(C)C(=O)/C=c1\[nH]c(=O)/c(=C\c2ccc(C#N)cc2)s1	30*	-91	-6	4	6	0.019*	0.05*	0.037	u	0.048*	u
COc1ccc(S(=O)(=O)Nc2ccc(-n3cccc3)cc2)cc1	0.1	x	x	4	2	x	x	x	x	x	x
COc1ccc(-c2nnc(SCc3c(C)noc3C)o2)cc1	-0.021	x	x	-14	0	x	x	x	x	x	x
COc1ccc(CC(=O)Nc2cc(C)ccc2O)cc1OC	0.14	x	x	x	x	x	x	x	x	x	x
COc1ccc(CC(=O)NNc2ncnc3c2cnn3-c2ccc(C)cc2)cc1OC	0.42	0	-2	-12	2	x	x	x	x	x	x
Fc1ccccc1CSc1nncn1NC/C=C/c1ccccc1	-4.8*	-24	-13	9	0	0.0073	0.0086*	u	0.0075	0.017	0.011
O=c1[nH]c(CSc2ccccn2)nc2c1oc1ccccc12	-0.97	x	x	21	1	x	x	x	x	x	x
CCOc1ccc(Br)cc1CN(CC)CC	-1.3	x	x	x	x	x	x	x	x	x	x
CCOC(=O)Cn1c(=NC(=O)C2COc3ccccc3O2)sc2cc(S(N)(=O)=O)ccc21 (stereo not drawn)	-0.31	-34	5	-9	5	x	x	x	x	x	x
COc1cccc(/C=N/N2C(=O)CSC2=S)c1O	3.5*	72*	-4	3	1	0.013*	0.016*	0.033	0.01*	u	u
CCOc1ccc(-c2cc(C(=O)OC)[nH]n2)cc1	0.9	x	x	-18	0	x	x	x	x	x	x
N#C/C(=C\c1ccc(O)c(O)c1)C(=O)NCCCc1ccccc1	-1.1	-17	-3	18	-1	0.0081	0.0048	0.03	0.0078	u	0.012
COc1ccc(NC(=S)Nc2cc(C)[nH]n2)cc1Cl	-0.8	x	x	x	x	x	x	x	x	x	x
N=C1SCC(=O)N1c1ncc(Cc2ccccc2Cl)s1	11*	x	x	52	3	0.011	0.019*	0.03	0.014*	u	0.011
Cc1nc(C(=O)NNC(=O)c2ccccc2Cl)c(C(F)(F)F)o1	5.6*	x	x	x	x	0.0072	0.007*	0.03	0.0095*	u	u
CC[C@H](CO)Nc1nc(Nc2cccc(Cl)c2)c2ncn(C(C)C)c2n1	-2.6*	x	x	x	x	0.017	0.0047	u	0.0071	0.015	0.01
Cc1sc2ncnc(SCC(=O)c3ccc(O)cc3O)c2c1C	102*	x	x	x	x	0.01*	0.087*	0.076*	0.076*	0.078*	0.055*
COc1ccccc1-c1csc(Cc2nnc3n2CCCCC3)n1	-1.4	1	-25	-19	0	x	x	x	x	x	x
Oc1c(Br)cc(C=Nc2ccc3nc(-c4ccccc4)[nH]c3c2)c(O)c1Br	-3.5*	x	x	13	0	0.0071	0.0046	0.028	0.0062	0.013*	0.0087
Cc1ccccc1CSc1ccc(-c2ccc3c(c2)OCO3)nn1	-1.5	-23	1	35	7	x	x	x	x	x	x
SMILES	KCC2 mod	Yeast growth inh	Yeast life ext	WT yeast gro inh	RAM inhibit	KCC2 sec1	KCC2 bumet counter	KCC2 sec2	HEK293 Tl flux	KCC2 ouabain	HEK counter2
CC(C1CC2CCC1C2)n1c(-c2cccs2)n[nH]c1=S (stereo not drawn)	72*	x	x	x	x	0.019	0.082*	0.042*	0.034*	0.041*	0.032*
N#Cc1nc(-c2ccco2)oc1N1CCC(Cc2ccccc2)CC1	x	-14	-13	29	9.7*	0.0067	0.0048	0.025*	0.007	u	0.011
O=C(NCc1ccccc1C(F)(F)F)C1CC(c2cccc(F)c2)=NO1 (stereo not drawn)	-2.7*	x	x	x	x	0.0074	0.0046	0.027	0.0069	0.018	0.0089
O=C1CC(c2ccccc2)=NN1c1nc(-c2ccccc2)cs1	9.7*	x	x	-10	2	0.013*	0.039*	0.03	0.013*	0.034*	u
Cc1ccc(S(=O)(=O)N(C)c2nc3ccccc3[nH]c2=S)cc1	89*	x	x	x	x	0.039*	0.087*	u	0.065*	0.065*	0.019*
Cc1nc2ccccn2c1C(=O)N=Nc1c(O)n(CCC(C)C)c2ccccc12	-0.69	-51	2	13	3	x	x	x	x	x	x
c1ccc2[nH]c(SCc3ccc(-c4nnco4)cc3)nc2c1	-0.22	-21	-12	24	0	x	x	x	x	x	x
C/C(=N\NC(=O)c1cc(C)nc2ccccc12)c1cccs1	1.9	x	x	x	x	x	x	x	x	x	x
Cc1ccc(C(=O)Cn2c(C)cc(C)c(C#N)c2=O)cc1	-0.3	0	-8	-5	0	x	x	x	x	x	x
CCCCC(=O)Nc1ccc(C(=O)N(CC)c2ccccc2C)cc1	-0.13	x	x	5	3	x	x	x	x	x	x
CCC(=O)Nc1ccc(NC(=O)c2ccco2)cc1	x	-29	-3	-1	3	0.01	0.0094*	0.034	0.009*	0.023	u
CC(C)(C)C(=O)NNC(=O)COc1ccc2ccccc2c1Br	7.8*	x	x	18	1	0.0071	0.02*	0.029	0.011*	0.027*	u
